Where no end group is shown, it is not given here. [ ]: non-standard residue; d: D form. Lys(Me3) = C[N+](C)(C)CCCC[C@H](N)C(=O)O; pT = C[C@@H](OP(=O)(O)O)[C@H](N)C(=O)O; Lys(Me2) = CN(C)CCCC[C@H](N)C(=O)O; Lys(Me) = CNCCCC[C@H](N)C(=O)O
Tests used:
U2OS cells [1] = experiment: Histone H3K4ac immunoblot in U2OS cells after HAT inhibition or Tip60 depletion; format: cell-based; conditions: for H3K4ac level: U2OS cells, anti-H3K4ac immunoblot
Summary of the method: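 Asynchronous and nocodazole-arrested mitotic U2OS cells were treated with the Tip60 acetyltransferase inhibitor Nu9056 for 1 h. Separately, U2OS cells engineered for doxycycline-induced shRNA against Tip60 were depleted of Tip60. Histone H3 K4 acetylation was read by immunoblot with anti-H3K4ac antibody at 1:1000.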

U2OS cells [2] = experiment: Aurora B at centromeres of interphase; format: cell-based; conditions: interphase (S/G2) cells, immunofluorescence, ACA mask
hSurvivin = hSurvivin (Homo sapiens, UniProt O15392); conditions: ITC, pH 7.2, 25°C; ref Niedzialkowska et al. (2012); cited from earlier work
U2OS cells [3] = format: cell-based; conditions: HDAC3 shRNA, immunofluorescence
[4] = biological target: human Survivin (hSurvivin) (human, UniProt O15392 1-142); experiment: ITC
human Survivin (hSurvivin), sequence (O15392 whole entry): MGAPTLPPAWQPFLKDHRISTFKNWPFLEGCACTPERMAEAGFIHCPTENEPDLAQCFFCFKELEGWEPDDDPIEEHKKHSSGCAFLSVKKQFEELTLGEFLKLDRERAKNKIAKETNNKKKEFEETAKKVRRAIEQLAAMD

hSurvivin, sequence (O15392 whole entry): as above

Molecule	dH [4] [kcal/mol]	stoichiometry N [4]	also measured
Clc1ccc(-c2csc(NN=C3CCCC3)n2)cc1 [CTPH2]	–	–	H3K4ac level (U2OS cells [1]): not GCN5 (CTPH2) or p300/CBP (Inhibitor VI) resulted in decreased H3K4ac levels
c1cc(SSc2ccns2)sn1 [Nu9056]	–	–	Aurora B localization at centromeres in interphase cells (U2OS cells [2]): leads to Aurora B localization at centromeres in interphase (S/G2) cells; H3K4ac level (U2OS cells [1]): resulted in decreased H3K4ac levels; H3K4ac level in mitotic cells (U2OS cells [1]; mitotic U2OS cells, nocodazole arrested, Nu9056 for 1 h, immunoblot): also sensitive to the Tip60 inhibitor
H3(1-12): first 12 amino acids of histone H3; values from Niedzialkowska et al. (2012)	–	–	–TΔS (hSurvivin): –4040 cal/mol
H3T3ph(1-12): histone H3 residues 1-12 with T3 phosphorylation; values from Niedzialkowska et al. (2012)	–	–	–TΔS (hSurvivin): –2800 cal/mol
shHDAC3: HDAC3 shRNA targeting sequence AGAAGTCCACTACCTGGTT (the letters are possibly those of the target site)	–	–	Aurora B at centromeres after HDAC3 depletion (U2OS cells [3]): most of the Aurora B remains on noninner centromeric (chromosome arm) regions after HDAC3 depletion
AR[pT][Lys(Me)]QTARKSTG (peptide, UniProt P68431 2-13, looked up) [histone H3 peptide H3T3phK4me1(1-12)]	-4.692 ± 0.026	1.03 ± 0.005	–
ART[Lys(Me)]QTARKSTG (peptide, UniProt P68431 2-13, looked up) [histone H3 peptide H3K4me1(1-12)]	-2.68 ± 0.06	1.08 ± 0.012	–
ART[Lys(Me2)]QTARKSTG (peptide, UniProt P68431 2-13, looked up) [histone H3 peptide H3K4me2(1-12)]	-2.61 ± 0.04	0.899 ± 0.01	–
ART[Lys(Me3)]QTARKSTG (peptide, UniProt P68431 2-13, looked up) [histone H3 peptide H3K4me3(1-12)]	-6 ± 0.7	0.83 ± 0.07	–
AR[pT]K(Ac)QTARKSTG (peptide, UniProt P68431 2-13, looked up) [histone H3 peptide H3T3phK4ac(1-12)]	-7.3 ± 0.1	0.965 ± 0.009	–
AR[pT][Lys(Me2)]QTARKSTG (peptide, UniProt P68431 2-13, looked up) [histone H3 peptide H3T3phK4me2(1-12)]	-6.25 ± 0.06	0.873 ± 0.004	–
AR[pT][Lys(Me3)]QTARKSTG (peptide, UniProt P68431 2-13, looked up) [histone H3 peptide H3T3phK4me3(1-12)]	-4.63 ± 0.09	1.21 ± 0.02	–
